Data set [1] addresses T1, Alpha-1D adrenergic receptor (Homo sapiens, UniProt P25100).
T1 sequence (P25100 whole entry): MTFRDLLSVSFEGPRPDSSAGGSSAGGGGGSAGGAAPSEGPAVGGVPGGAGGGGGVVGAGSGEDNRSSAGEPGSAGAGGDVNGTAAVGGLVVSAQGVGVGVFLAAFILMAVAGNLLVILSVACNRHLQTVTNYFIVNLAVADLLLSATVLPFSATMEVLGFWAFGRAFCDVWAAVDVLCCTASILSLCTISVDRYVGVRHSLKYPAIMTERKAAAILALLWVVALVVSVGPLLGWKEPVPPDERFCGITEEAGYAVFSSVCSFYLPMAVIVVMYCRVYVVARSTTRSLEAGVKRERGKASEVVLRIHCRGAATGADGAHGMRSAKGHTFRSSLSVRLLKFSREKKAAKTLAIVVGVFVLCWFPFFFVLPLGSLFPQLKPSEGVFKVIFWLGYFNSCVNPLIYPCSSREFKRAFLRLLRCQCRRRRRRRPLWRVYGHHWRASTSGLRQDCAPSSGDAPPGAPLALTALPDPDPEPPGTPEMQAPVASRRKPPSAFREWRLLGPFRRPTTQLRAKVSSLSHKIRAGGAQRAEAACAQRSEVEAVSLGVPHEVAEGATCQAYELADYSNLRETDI
Description: Displacement of [3H]-Prazosin from human alpha-1D adrenergic receptor transfected in CHO cell membranes after 2 hrs by microplate scintillation counting analysis. In short, it runs like this:
(§1)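 Radioligand competition binding used [3H]prazosin on membranes from CHO cells transfected with human cloned α1A-, α1B- or α1D-adrenoceptors.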
In general terms: Displacement assays read how much labelled ligand stays bound in the presence of the test substance.

Data set [2] can be described thus: Cytotoxicity against HEK293A cells transfected with alpha-1A adrenergic receptor assessed as cell viability by sulforhodamine B assay. In kind it is cell-based. To be noted: Homo sapiens, HEK293-A. In a few lines: (§2)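 Standard sulforhodamine B colorimetric assay in HEK293A cells stably transfected with α1A-AR or α1D-AR.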
A general note: The SRB assay estimates cell density from bound dye.

The nature of data set [3]: Cytotoxicity against HEK293A cells transfected with alpha-1D adrenergic receptor assessed as cell viability by sulforhodamine B assay. As to conditions: Homo sapiens, HEK293-A. In kind it is cell-based. In a few lines: as §2
Data set [4] has as its target T2, Alpha-1A adrenergic receptor (Homo sapiens) (UniProt P35348).
T2 sequence (whole entry): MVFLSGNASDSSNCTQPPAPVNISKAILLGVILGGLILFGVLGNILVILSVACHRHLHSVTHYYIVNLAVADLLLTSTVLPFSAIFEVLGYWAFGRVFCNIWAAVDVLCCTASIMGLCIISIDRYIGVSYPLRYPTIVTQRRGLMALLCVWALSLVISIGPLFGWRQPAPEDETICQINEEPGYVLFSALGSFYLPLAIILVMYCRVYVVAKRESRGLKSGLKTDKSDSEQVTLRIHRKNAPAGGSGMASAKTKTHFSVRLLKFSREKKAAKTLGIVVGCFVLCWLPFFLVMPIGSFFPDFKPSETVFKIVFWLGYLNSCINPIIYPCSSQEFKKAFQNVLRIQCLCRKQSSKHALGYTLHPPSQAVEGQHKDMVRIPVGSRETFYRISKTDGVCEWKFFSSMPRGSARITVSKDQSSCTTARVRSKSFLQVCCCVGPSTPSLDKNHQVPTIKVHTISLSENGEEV
Description: Binding affinity to alpha-1A adrenergic receptor (unknown origin) transfected in HEK293A cells at 50 nM after 5 mins by DiD dye-based confocal microscopic analysis. In kind it is cell-based. To be noted: HEK293-A. In short, it runs like this:
(§3)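 α1A-AR- or α1D-AR-transfected HEK293A cells, or untransfected HEK293A cells as the receptor-free control, were incubated with the probe plus DiD (red, colocalization) for 5 min at 37 °C. Probe signal was compared with the DiD-stained surface for subcellular localization by fluorescence microscopy.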

Data set [5] has as its target T3, Alpha-1D adrenergic receptor (Homo sapiens) (UniProt P25100).
T3 sequence (whole entry): T1 sequence (P25100 whole entry)
The experiment in a line: Binding affinity to alpha-1D adrenergic receptor (unknown origin) transfected in HEK293A cells at 50 nM after 5 mins by DiD dye-based confocal microscopic analysis. In kind it is cell-based. To be noted: HEK293-A. In short, it runs like this: as §3

Data set [6] deals with T2, Alpha-1A adrenergic receptor (Homo sapiens). The experiment in a line: Binding affinity to alpha-1A adrenergic receptor (unknown origin) transfected in HEK293A cells at 50 nM after 5 mins by DiD dye-based confocal microscopic analysis in presence of alpha1 adrenergic receptor antagonist tamsulosin. In kind it is cell-based. To be noted: HEK293-A. In a few lines: (§4)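 Transfected HEK293A cells expressing α1A-AR or α1D-AR were incubated with the probe, DiD and tamsulosin as competing α1-AR antagonist for 5 min at 37 °C. Fluorescence labelling was imaged by confocal microscopy.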

Data set [7] deals with T3, Alpha-1D adrenergic receptor (Homo sapiens). Description: Binding affinity to alpha-1D adrenergic receptor (unknown origin) transfected in HEK293A cells at 50 nM after 5 mins by DiD dye-based confocal microscopic analysis in presence of alpha1 adrenergic receptor antagonist tamsulosin. In kind it is cell-based. As to conditions: HEK293-A. In a few lines: as §4
A short description of data set [8]: Drug uptake in HEK293A cells at 50 nM after 5 mins by DiD dye-based confocal microscopic analysis. To be noted: human, hek293-a, 0.05 µM. In kind it is ADME, cell-based. In a few lines: as §3
Data set [9] concerns the target T4, Alpha-1A adrenergic receptor (Homo sapiens, UniProt P35348).
T4 sequence (P35348 whole entry): T2 sequence (whole entry)
The experiment in a line: Displacement of [3H]-Prazosin from human alpha-1A adrenergic receptor transfected in CHO cell membranes after 2 hrs by microplate scintillation counting analysis. In short, it runs like this: as §1

In data set [10] the target is T5, Alpha-1B adrenergic receptor (Homo sapiens, UniProt P35368).
T5 sequence (P35368 whole entry): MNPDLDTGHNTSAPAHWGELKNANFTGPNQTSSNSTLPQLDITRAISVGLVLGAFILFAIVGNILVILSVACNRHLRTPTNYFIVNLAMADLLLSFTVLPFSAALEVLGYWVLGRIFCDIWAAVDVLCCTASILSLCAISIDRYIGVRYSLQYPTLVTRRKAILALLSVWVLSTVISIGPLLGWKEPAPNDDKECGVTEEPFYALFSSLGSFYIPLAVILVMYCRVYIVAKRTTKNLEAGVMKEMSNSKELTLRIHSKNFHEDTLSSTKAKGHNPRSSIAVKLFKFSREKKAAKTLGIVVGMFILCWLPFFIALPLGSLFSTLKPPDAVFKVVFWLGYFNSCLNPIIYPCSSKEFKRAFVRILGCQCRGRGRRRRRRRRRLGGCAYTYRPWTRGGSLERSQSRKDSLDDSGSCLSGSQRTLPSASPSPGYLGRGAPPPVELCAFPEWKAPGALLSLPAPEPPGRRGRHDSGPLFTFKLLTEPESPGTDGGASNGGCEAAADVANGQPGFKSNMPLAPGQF
Description: Displacement of [3H]-Prazosin from human alpha-1B adrenergic receptor transfected in CHO cell membranes after 2 hrs by microplate scintillation counting analysis. In a few lines: as §1

In data set [11] the target is T6, Adrenergic receptor alpha-1 (Homo sapiens) (UniProt P35348+P25100+P35368). Description: Binding affinity to alpha-1 adrenergic receptor in human PC3 cells at 1 uM measured 30 mins post wash out by fluorescence assay. In kind it is cell-based. As to conditions: PC-3. In a few lines:
(§5)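 PC-3 or HepG2 cells were incubated with the probe at 1 μM for 30 min at 37 °C, then washed immediately. Labelling was imaged by fluorescence microscopy, with background adjusted.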

The subject of data set [12] is HepG2. The experiment in a line: Drug uptake in human HepG2 cells expressing low level of alpha-1 adrenergic receptor at 1 uM measured 30 mins post wash out by fluorescence assay. In kind it is ADME, cell-based. To be noted: hepg2, 0.5 h. In a few lines: as §5
In data set [13] the target is T6, Adrenergic receptor alpha-1 (Homo sapiens). Description: Binding affinity to alpha-1 adrenergic receptor in human PC3 cells at 1 uM measured 30 mins post wash out by fluorescence assay in presence of doxazosin. In kind it is cell-based. As to conditions: PC-3. In short, it runs like this: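 PC-3 cells were co-incubated with the probe at 1 μM and doxazosin at 10 μM for 30 min at 37 °C, then washed immediately. Displacement of labelling was imaged by fluorescence microscopy.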

In data set [14] the target is T2, Alpha-1A adrenergic receptor (Homo sapiens). Description: Binding affinity to alpha-1A adrenergic receptor (unknown origin) transfected in HEK293A cells at 15 nM measured 5 mins post wash out by DiD dye-based confocal microscopic analysis. In kind it is cell-based. To be noted: HEK293-A. In a few lines: (§6)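 HEK293A cells stably transfected with α1A-AR or α1D-AR, or untransfected HEK293A cells, were incubated with the probe at 15 nM plus the membrane dye DiD for 5 min at 37 °C. Cells were washed immediately and imaged by confocal fluorescence microscopy at identical exposure times.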

The target of data set [15] is T3, Alpha-1D adrenergic receptor (Homo sapiens). Description: Binding affinity to alpha-1D adrenergic receptor (unknown origin) transfected in HEK293A cells at 15 nM measured 5 mins post wash out by DiD dye-based confocal microscopic analysis. In kind it is cell-based. As to conditions: HEK293-A. In short, it runs like this:
as §6

The target of data set [16] is T2, Alpha-1A adrenergic receptor (Homo sapiens). Description: Binding affinity to alpha-1A adrenergic receptor (unknown origin) transfected in HEK293A cells at 15 nM measured 5 mins post wash out by DiD dye-based confocal microscopic analysis in presence of alpha1 adrenergic receptor antagonist tamsulosin. In kind it is cell-based. As to conditions: HEK293-A. In short, it runs like this: (§7)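 α1A-AR- or α1D-AR-transfected HEK293A cells were incubated with the probe at 15 nM, DiD and tamsulosin at 300 nM as competitor for 5 min at 37 °C. Cells were washed immediately and imaged by confocal microscopy at identical exposure.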

Data set [17] concerns the target T3, Alpha-1D adrenergic receptor (Homo sapiens). Description: Binding affinity to alpha-1D adrenergic receptor (unknown origin) transfected in HEK293A cells at 15 nM measured 5 mins post wash out by DiD dye-based confocal microscopic analysis in presence of alpha1 adrenergic receptor antagonist tamsulosin. In kind it is cell-based. As to conditions: HEK293-A. In a few lines: as §7

Data set [18] is described as follows: Drug uptake in HEK293A cells at 15 nM measured 5 mins post wash out by DiD dye-based confocal microscopic analysis. As to conditions: human, hek293-a, 0.015 µM. In kind it is ADME, cell-based. In a few lines: as §6
Data set [19] addresses T3, Alpha-1D adrenergic receptor (Homo sapiens). Description: Binding affinity to alpha-1D adrenergic receptor (unknown origin) transfected in HEK293 cells at 20 nM after 20 mins by flow cytometric analysis. In kind it is cell-based. On the technique in general: A flow cytometer gives signals particle by particle.
Data set [20] shares this target. Description: Binding affinity to alpha-1D adrenergic receptor (unknown origin) transfected in HEK293A cells at 10 nM after 5 mins by DiD dye-based confocal microscopic analysis. To be noted: HEK293-A. In kind it is cell-based. In short, it runs like this:
as §3

The target is the same in data set [21]. Description: Binding affinity to alpha-1D adrenergic receptor (unknown origin) transfected in HEK293A cells at 10 nM after 5 mins by DiD dye-based confocal microscopic analysis in presence of alpha1 adrenergic receptor antagonist tamsulosin. In kind it is cell-based. As to conditions: HEK293-A. In short, it runs like this: as §4
Data set [22] in a line: Drug uptake in HEK293A cells at 10 nM after 5 mins by DiD dye-based confocal microscopic analysis. In kind it is ADME, cell-based. As to conditions: human, hek293-a, 0.01 µM. In short, it runs like this:
as §3

The source made the active and inactive calls. No cut-off for these calls is given here.

Experimental findings from ChEMBL document CHEMBL3580589, “Discovery of Quinazoline-Based Fluorescent Probes to α1-Adrenergic Receptors” (ACS Med Chem Lett, 2015) are described below.

By IC50 is commonly meant the concentration that inhibits the measured activity by half. The Ki is a measure of affinity in units of concentration, obtained from inhibition or displacement. For `COc1cc2nc(N3CCN(C(=S)Nc4ccc(-c5c6ccc(=O)cc-6oc6cc(O)ccc56)c(C(=O)O)c4)CC3)nc(N)c2cc1OC`, the IC50 in data set [1] was 34 nM; in [2], > 100000 nM; in data set [3] it was > 100000 nM; in data set [9] it was 8.8 nM; in [10], 16.3 nM. The Ki in data set [1] was found to be 20.7 nM; in data set [9] it was 4.7 nM; in data set [10], 7.3 nM. For the same molecule, the outcome in [4], in [5] and in [11] was Active. For the same molecule, the result in data set [6], in data set [7] and in [13] was inactive. The Drug uptake entry in data set [8] and in data set [12] was “Active” each time.
For `COc1cc2nc(N3CCN(C(=O)c4cn(-c5cc6ccc(O)cc6oc5=O)nn4)CC3)nc(N)c2cc1OC`, the IC50 is < 5 nM in [1]; > 100000 nM in data set [2]; 85000 nM in data set [3]; 2.5 nM in [9]; < 5 nM in data set [10]. The outcome in [14] and in data set [15] was Active. The result in data set [16] and in data set [17] was inactive. Moreover, the Drug uptake entry in data set [18] is “Active”. The Ki in data set [9] was determined as 1.3 nM.
Regarding `CCN(CC)c1ccc2cc(-n3cc(C(=O)N4CCN(c5nc(N)c6cc(OC)c(OC)cc6n5)CC4)nn3)c(=O)oc2c1`, the IC50 in data set [1] worked out at 2.2 nM; in data set [2], 12000 nM; in [3], 32000 nM; in data set [9], 0.6 nM; in data set [10], 1.2 nM. The Ki in data set [1] came to 0.4 nM; in data set [9], 0.3 nM; in data set [10], 0.1 nM. In addition, the outcome in data set [19] and in data set [20] was Active. Besides, the outcome in [21] was inactive. Moreover, the Drug uptake entry in [22] is given as “Active”.
